# Most compounds without a hit are left out; they make up all but 1.7% or so of the library.
# LANA DNA inh – KSHV C-LANA DNA binding inhibition; hit rate 0.078% among 340,000; inhibition, % at 9 µM; AID 504423; MBP-C-LANA/FAM-LBS DNA binding, fluorescence polarization;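 active means highest replicate inhibition at or above 60% at 9 µM, even if other replicates fall short; inactive means all replicates below 60% inhibition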;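 further: 0% = neutral control wells and 100% = 4 µM acridine orange control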
# Keap1-Nrf2 PPI – inhibitors of human Keap1-Nrf2 protein-protein interaction. Q14145. Keap1 Kelch-Nrf2 peptide fluorescence polarization, 1536-well. inhibition, % at 9.4 µM. hit rate 0.15% among 340,000; in the data active means inhibition above about 12%;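 further: human Keap1 Kelch domain with fluorescein labeled Nrf2 9mer peptide probe; 0% = neutral control wells and 100% = peptide positive control; higher means more block of Keap1 binding to Nrf2 peptide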
# Target sequence (Q14145 whole entry, looked up, the tested form may be a part): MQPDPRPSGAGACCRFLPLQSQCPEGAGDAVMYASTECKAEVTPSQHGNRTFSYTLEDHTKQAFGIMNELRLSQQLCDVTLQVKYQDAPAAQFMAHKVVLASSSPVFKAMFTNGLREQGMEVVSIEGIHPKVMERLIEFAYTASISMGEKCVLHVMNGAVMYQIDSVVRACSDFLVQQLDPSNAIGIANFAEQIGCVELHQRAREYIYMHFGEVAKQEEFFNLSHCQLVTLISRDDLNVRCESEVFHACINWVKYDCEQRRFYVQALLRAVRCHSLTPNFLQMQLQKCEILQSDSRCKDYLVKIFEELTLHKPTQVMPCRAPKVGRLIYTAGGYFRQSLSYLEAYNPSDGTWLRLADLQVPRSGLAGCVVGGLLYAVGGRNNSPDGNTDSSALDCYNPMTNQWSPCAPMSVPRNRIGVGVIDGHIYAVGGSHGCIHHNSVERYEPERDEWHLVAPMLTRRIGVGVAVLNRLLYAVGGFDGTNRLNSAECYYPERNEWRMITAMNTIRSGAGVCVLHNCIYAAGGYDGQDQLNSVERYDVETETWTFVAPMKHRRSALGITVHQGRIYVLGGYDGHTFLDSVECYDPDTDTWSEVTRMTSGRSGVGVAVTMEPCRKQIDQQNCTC
# A3G deaminase – blocks human APOBEC3G single-stranded DNA deamination; Q9HC16; recombinant A3G, ssDNA deamination FAM/TAMRA fluorescence; inhibition, % at 20 µM; hit rate 0.28% among 330,000;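 active means inhibition of at least 40% at 20 µM, with no more than 30% in the related APOBEC3A deaminase screen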;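 further: plate controls were DMSO wells with A3G for no effect and wells lacking A3G enzyme for full effect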
# A3A deaminase – human APOBEC3A DNA deaminase inhibition | P31941 | recombinant A3A, FAM/TAMRA ssDNA deamination fluorescence | inhibition, % at 20 µM | hit rate 0.41% among 330,000;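 active means at least 40% inhibition at 20 µM here, with at most 30% in a related deaminase screen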;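 further: plate controls were A3A with DMSO for no effect and wells lacking A3A enzyme for full effect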
# CAL PDZ FP-1 – inhibitors of human CAL PDZ peptide binding; Q9HD26; purified CAL PDZ, TMR-peptide fluorescence polarization, 1 h; inhibition, % at 24.9 µM; hit rate 0.92% among 300,000; AID 602252;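 active means mean inhibition of at least 30% with at least half of replicates also reaching 30%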;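 further: 0% = DMSO neutral control and 100% = excess unlabeled competitor peptide PRC23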
# CAL PDZ FP-2 – human CAL PDZ-peptide interaction inhibition. Q9HD26. purified CAL PDZ, TMR-peptide fluorescence polarization, 1 h. inhibition, % at 20 µM. hit rate 0.02% among 330,000. AID 504414;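 active means highest replicate inhibition of at least 40%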;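 further: plate controls were DMSO neutral control wells for no effect and unlabeled competitor peptide control wells for full effect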
#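 Material: tagged CAL PDZ protein CerCALP, purified; buffer or medium: sodium phosphate/NaCl buffer pH 7.4 with TCEP, IgG, Thesit; also added: fluorescent TMR peptide probe; schedule: 1 h incubation at room temperature before polarization reading; technique: fluorescence polarization from S- and P-plane intensities, G-factor corrected; control set: unlabelled peptide and DMSO controls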
# Keap1 Kelch bind – Keap1 (human) Kelch domain binding | shares compounds with Keap1-Nrf2 PPI | Keap1 Kelch thermal shift, delta Tm; active compounds read high | max delta Tm, degrees C | hit rate 8% among 400 | AID 651823; in the data active means max delta Tm above about 0.48 degrees C
# Sypro dye melt – dye artifact in Keap1 thermal shift counter-screen; Sypro Orange dye-only thermal melt, no protein, delta Tm; top dose 26 µM; shares compounds with Keap1-Nrf2 PPI; AID 651858; delta Tm, degrees C (no concentration beside the values); 140 tested, under 10 active;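 active means at highest dose tested, delta Tm positive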
# * hit, by the source's call; / = no result shown; + = active, no number.
SMILES,LANA DNA inh,Keap1-Nrf2 PPI,A3G deaminase,A3A deaminase,CAL PDZ FP-1,CAL PDZ FP-2,Keap1 Kelch bind,others
CCCCC1OC23CCCCC2C(C#N)(C#N)C1(C#N)C(=N)O3 (centres undefined),45.4,24.3*,2.1,1.5,6.3,-0.4,-0.15,Sypro dye melt=-28.7
O=C(CCN1C(=O)/C(=C/c2ccccc2F)SC1=S)Nc1cccnc1,-2.3,4.1,3.6,-4.2,-3.9,0.4,/,
CCOC(=O)CSc1nnc(-c2ccoc2C)n1-c1ccc(OCC)cc1,0.5,1.4,-4.4,-3.3,7.4,-2.1,/,
CC(C)[C@H](NC(=O)c1ccccc1)C(=O)OCc1nnc(-c2ccccc2)o1,-1.6,0.1,-3.8,-0.5,-4.6,0.1,/,
O=[N+]([O-])c1cc(C(F)(F)F)ccc1NC1CCN(Cc2ccccc2)CC1,28.6,43.2*,0.4,1.3,/,-0.2,-0.06,Sypro dye melt=-21.6
N#Cc1ccccc1NC(=O)CSc1n[nH]c(=O)n1C1CC1,-0.2,4.1,2.0,4.5,-2.3,-0.6,/,
Cc1ccc(Cn2c(=N)c(C(=O)NC3CCCC3)cc3c(=O)n4ccccc4nc32)cc1,-0.8,15.6*,-6.2,-5.3,-2.3,-2.3,-0.15,Sypro dye melt=-26.7
COc1ccccc1NC(=O)CSc1nnc(CNC(=O)c2ccco2)n1C,-0.7,-1.3,-10.5,-2.1,-3.7,-0.5,/,
CC[C@]1(C(=O)OC)[C@H]2C(=O)N(C)C(=O)[C@H]2[C@H]2CN=C(SCc3ccc(C)cc3)N21,0.1,-0.7,0.0,-3.1,-2.6,0.2,/,
COc1ccc(NC(=O)NS(=O)(=O)c2ccc(C)cc2)cn1,103.9*,77.2*,/,/,-2.0,-0.7,-0.13,
CCCCNC(=O)COc1ccccc1[N+](=O)[O-],-0.1,-4.3,-1.4,4.6,0.7,-1.8,/,
Cc1ccc(/C=C2/SC(=O)NC2=S)o1,31.3,24.5*,45.9,71.6,-1.2,0.1,0.73*,
O=C(/C=C(/c1ccc(Cl)cc1)n1cncn1)c1ccccc1,2.0,0.6,-5.2,-1.8,-2.9,-0.4,/,
Cc1cc(C(=O)Nc2ccc(Cl)cc2)c(C)n1-c1ccccc1,/,/,2.8,-1.8,/,/,/,
N#CCCN(CCC#N)C(=O)C1c2ccccc2Oc2ccccc21,94.9*,63.5*,-8.1,-8.3,11.7,4.2,-0.18,Sypro dye melt=-32.3
CCC(=O)N(Cc1c(C)nn(-c2ccccc2)c1Cl)c1ccc(Cl)cc1,-0.8,0.6,-9.5,-6.9,0.4,-0.4,/,
CCN1C(=O)c2cccc3c(N)ccc(c23)C1=O,38.3,38.5*,-106.0,-58.9,-3.1,0.1,-0.2,
Cc1cc(C)c2nc3sc(C(=O)N4CCOCC4)c(N)c3cc2c1,-1.1,13.7*,-2.3,-3.6,-3.0,-1.0,-0.17,
CCOc1ccc(NC(=O)COC(=O)CCN2C(=O)C3CC=CCC3C2=O)cc1OCC (centres undefined),22.0,45.3*,1.4,1.0,/,0.6,0.15,
NC(=O)C1CCN(C2=C(Cl)C(=O)c3ccccc3C2=O)CC1,-1.0,14.1*,10.4,1.4,1.5,0.8,0.14,
CCOCCCNS(=O)(=O)c1ccc(-n2cnnn2)c(OC)c1,2.1,-0.3,-0.6,-3.7,-0.6,1.0,/,
C[C@H](NC(=O)C1CCN(S(=O)(=O)c2ccccc2)CC1)C(=O)NCc1ccc(F)cc1,-0.5,5.0,2.8,2.1,/,-0.2,/,
CC(=O)Nc1ccc(NC(=O)CCc2c(C)noc2C)cc1,3.0,4.1,-7.8,3.0,/,-0.1,/,
O=C1CCn2c1c(O)c1ccccc1c2=O,31.4,19.2*,/,/,-6.2,-0.6,-0.07,Sypro dye melt=-30.8
CC(Sc1nc2ccccc2s1)C(=O)Nc1nnc(C(C)C)s1 (centres undefined),81.3*,70.6*,-8.1,-5.7,2.6,-0.9,-0.04,
CN(C)CCN(C)Cc1c2ccccc2c(CN(C)CCN(C)C)c2ccccc12,28.4,19.5*,-0.2,1.0,-3.5,-1.3,-0.15,Sypro dye melt=-22

# Assay outcomes (PubChem BioAssay)
